pIC50: −log10 of the molar value.
Columns and labels:
[1] = target: T1, Galactofuranosyltransferase GlfT2 (Mycobacterium tuberculosis) (UniProt O53585); test: Inhibition of Mycobacterium tuberculosis GIFT2 at 2 mM at pH7.6 by spectrophotometric assay
T1 sequence (whole entry): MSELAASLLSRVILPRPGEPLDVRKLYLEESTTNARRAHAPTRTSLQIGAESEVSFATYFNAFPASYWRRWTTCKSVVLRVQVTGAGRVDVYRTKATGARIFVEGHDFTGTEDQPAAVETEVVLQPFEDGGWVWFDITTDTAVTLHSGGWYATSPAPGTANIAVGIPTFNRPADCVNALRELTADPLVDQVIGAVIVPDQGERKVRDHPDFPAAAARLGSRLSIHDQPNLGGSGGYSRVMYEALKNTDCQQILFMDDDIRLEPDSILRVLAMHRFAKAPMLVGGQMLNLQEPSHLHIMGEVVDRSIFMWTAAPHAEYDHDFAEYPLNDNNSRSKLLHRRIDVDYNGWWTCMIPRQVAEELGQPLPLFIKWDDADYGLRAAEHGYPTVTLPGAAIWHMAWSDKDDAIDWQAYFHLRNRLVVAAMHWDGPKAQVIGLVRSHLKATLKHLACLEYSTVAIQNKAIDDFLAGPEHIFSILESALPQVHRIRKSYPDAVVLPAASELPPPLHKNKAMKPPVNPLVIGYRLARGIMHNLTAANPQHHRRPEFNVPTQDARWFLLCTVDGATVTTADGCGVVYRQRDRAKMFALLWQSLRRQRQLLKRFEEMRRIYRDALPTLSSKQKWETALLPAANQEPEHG
In short: (§1)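 Coupled PK/LDH spectrophotometric assay of GlfT2. Mix contained 100 mM MOPS pH 7.6, 50 mM KCl, 20 mM MgCl2, 1.1 mM NADH, 3.5 mM PEP, 3.75 U PK and 16.8 U LDH, with β-D-Galf-(1→5)-β-D-Galf-(1→6)-β-D-Galf-octyl as acceptor. Diluted GlfT2 was added to start the reaction at 37 °C, with A340 read every 10–15 s. Closest duplicate velocities were blank-corrected and expressed as % of mean control.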

[2] = target: T1, Galactofuranosyltransferase GlfT2 (Mycobacterium tuberculosis); test: Inhibition of Mycobacterium tuberculosis GIFT2 at 4 mM at pH7.6 by spectrophotometric assay; in short: as §1
[3] = target: T2, Galactofuranosyltransferase GlfT2 (Mycobacterium tuberculosis, UniProt O53585); test: Inhibition of Mycobacterium tuberculosis GIFT2 at pH7.6 by spectrophotometric assay
T2 sequence (O53585 whole entry): T1 sequence (whole entry)

| SMILES | inhibition [1] [%] | inhibition [2] [%] | pIC50 [3] |
| --- | --- | --- | --- |
| O=C(C[C@@H]1O[C@@H](CO)[C@H](O)[C@H]1O)N[C@@H](Cc1cnc[nH]1)C(=O)NC[C@H]1O[C@@H](n2ccc(=O)[nH]c2=O)[C@H](O)[C@@H]1O | 14 | – | – |
| O=C(C[C@H]1O[C@@H](CO)[C@H](O)[C@H]1O)N[C@@H](Cc1cnc[nH]1)C(=O)NC[C@H]1O[C@@H](n2ccc(=O)[nH]c2=O)[C@H](O)[C@@H]1O | 37 | – | – |
| NC(=O)CC[C@H](NC(=O)C[C@H]1O[C@H](CO)[C@H](O)[C@H](O)[C@H]1O)C(=O)NC[C@H]1O[C@@H](n2ccc(=O)[nH]c2=O)[C@H](O)[C@@H]1O | – | < 10 | – |
| O=C(C[C@H]1O[C@H](CO)[C@H](O)[C@H](O)[C@H]1O)N[C@@H](Cc1c[nH]c2ccccc12)C(=O)NC[C@H]1O[C@@H](n2ccc(=O)[nH]c2=O)[C@H](O)[C@@H]1O | – | 75 | – |
| O=C1CCN([C@@H]2O[C@H](CNC(=O)[C@H](Cc3c[nH]c4ccccc34)NC(=O)C[C@H]3O[C@H](CO)[C@H](O)[C@H](O)[C@H]3O)[C@@H](O)[C@H]2O)C(=O)N1 | – | 53 | – |
| O=C1CCN([C@@H]2O[C@H](CNC(=O)[C@H](Cc3cnc[nH]3)NC(=O)C[C@@H]3O[C@@H](CO)[C@H](O)[C@H]3O)[C@@H](O)[C@H]2O)C(=O)N1 | < 10 | – | – |
| O=C(C[C@H]1O[C@@H](CO)[C@H](O)[C@H]1O)N[C@@H](Cc1c[nH]c2ccccc12)C(=O)NC[C@H]1O[C@@H](n2ccc(=O)[nH]c2=O)[C@H](O)[C@@H]1O | 30 | – | – |
| O=C1CCN([C@@H]2O[C@H](CNC(=O)[C@H](Cc3c[nH]c4ccccc34)NC(=O)C[C@@H]3O[C@@H](CO)[C@H](O)[C@H]3O)[C@@H](O)[C@H]2O)C(=O)N1 | < 10 | – | – |
| NC(=O)CC[C@H](NC(=O)C[C@H]1O[C@H](CO)[C@H](O)[C@H](O)[C@H]1O)C(=O)NC[C@H]1O[C@@H](N2CCC(=O)NC2=O)[C@H](O)[C@@H]1O | – | < 10 | – |
| O=C(C[C@H]1O[C@H](CO)[C@H](O)[C@H](O)[C@H]1O)N[C@@H](Cc1cnc[nH]1)C(=O)NC[C@H]1O[C@@H](n2ccc(=O)[nH]c2=O)[C@H](O)[C@@H]1O | – | 79 | 3.48 |
| O=C(C[C@@H]1O[C@@H](CO)[C@H](O)[C@H]1O)N[C@@H](Cc1c[nH]c2ccccc12)C(=O)NC[C@H]1O[C@@H](n2ccc(=O)[nH]c2=O)[C@H](O)[C@@H]1O | < 10 | – | – |
| O=C1CCN([C@@H]2O[C@H](CNC(=O)[C@H](Cc3c[nH]c4ccccc34)NC(=O)C[C@H]3O[C@@H](CO)[C@H](O)[C@H]3O)[C@@H](O)[C@H]2O)C(=O)N1 | < 10 | – | – |
| O=C1CCN([C@@H]2O[C@H](CNC(=O)[C@H](Cc3cnc[nH]3)NC(=O)C[C@H]3O[C@@H](CO)[C@H](O)[C@H]3O)[C@@H](O)[C@H]2O)C(=O)N1 | < 10 | – | – |
| O=C1CCN([C@@H]2O[C@H](CNC(=O)[C@H](Cc3cnc[nH]3)NC(=O)C[C@H]3O[C@H](CO)[C@H](O)[C@H](O)[C@H]3O)[C@@H](O)[C@H]2O)C(=O)N1 | – | 18 | – |

— ChEMBL document CHEMBL1641436, “Synthesis of sugar-amino acid-nucleosides as potential glycosyltransferase inhibitors” (Bioorg Med Chem, 2011)
